Screening results (PubChem)
Compounds with a hit are over-represented: about 4% of the library has one in this group of screens.
TAAR1 antagonist – human TAAR1 antagonism; Q96RJ0; CHO RD-HGA16 TAAR1, Fluo-8 calcium fluorescence, antagonist; inhibition, % at 3 µM; hit rate 1.5% among 360,000;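 active = inhibition above a per-plate cutoff, the mean inhibition of test compounds on that plate plus 3 SD, cut at about 49% in these data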;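 note: 0% = DMSO plus EC80 beta-PEA response and 100% = DMSO alone without agonist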
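Test system – hTAAR1-expressing CHO RD-HGA16 cells, Gα16-coupled · Reagent – β-PEA at EC80 concentration, post-compound challenge · Compound dosing – 3 µM, single point · Timing – 140 s kinetic read after compound, 140 s after agonist · Detection – Fluo-8 intracellular calcium dye fluorescence, real-time kinetic reads · Control set – DMSO and EC80 PEA controls · Repeats – n of 1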
CHO parental Ca – signal in parental CHO cells, OX1R antagonist counter-screen; inhibition, % at 5.6 µM; parental CHO-K1, ATP-induced calcium, Fluo-8 fluorescence; hit rate 0.63% among 330,000;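 active = inhibition above that plate's mean sample inhibition plus 3 SD, cut at about 26% in these data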;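 note: 0% = ATP-challenged DMSO wells and 100% = DMSO wells without ATP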
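Assay system – parental CHO cells · Reagent – ATP stimulus · Detection – intracellular calcium via Fluo-8 no-wash fluorescent dye · Evaluation – percent inhibition of ATP-evoked calcium rise, normalized to controls · Controls – ATP wells versus no-ATP DMSO wells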
OX1R antag-1 – blocks the human orexin 1 receptor | O43613 | inhibition, % at 6.6 µM | hit rate 1.8% among 330,000 | OX1R-expressing cells, FRET antagonist read-out | AID 485270; in the data active = inhibition mostly above about 38%, no sharp cut-off; inactive = mostly below about 40%;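 note: 0% = agonist challenge alone and 100% = reference antagonist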
Target sequence (O43613 whole entry, looked up): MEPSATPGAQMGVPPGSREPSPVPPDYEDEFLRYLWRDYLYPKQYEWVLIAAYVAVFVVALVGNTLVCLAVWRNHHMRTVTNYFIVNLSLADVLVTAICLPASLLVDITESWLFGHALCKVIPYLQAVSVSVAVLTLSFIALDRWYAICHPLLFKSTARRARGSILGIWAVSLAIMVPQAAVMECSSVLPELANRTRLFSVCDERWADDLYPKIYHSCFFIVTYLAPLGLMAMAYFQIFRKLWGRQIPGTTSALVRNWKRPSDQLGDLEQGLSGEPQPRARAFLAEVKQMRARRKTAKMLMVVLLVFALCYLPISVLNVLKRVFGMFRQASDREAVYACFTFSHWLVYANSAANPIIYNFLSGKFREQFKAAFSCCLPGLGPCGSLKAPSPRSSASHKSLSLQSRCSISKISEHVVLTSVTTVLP
OX1R antag-2 – human HCRTR1 antagonism; CHO/OX1R cells, Fluo-8 calcium fluorescence, orexin A; hit rate 0.43% among 330,000; O43613; inhibition, % at 5 µM; AID 434989;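 active = inhibition above its plate's threshold, mean inhibition of all tested compounds on the plate plus 3 SD, cut at about 37% in these data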;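 note: 0% = orexin A challenge wells and 100% = SB-334867-A antagonist wells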
TAAR1 agonist – human TAAR1 agonism; Q96RJ0; CHO RD-HGA16 TAAR1, Fluo-8 calcium fluorescence; vehicle wells 0%, saturating PEA agonist 100%; activation, % at 3 µM; hit rate 0.99% among 360,000; AID 624467;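 active = activation above the mean activation of all test compounds in the run plus 3 SD, cut at about 38% in these data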
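Benchmarks: low control DMSO, high control PEA (EC100); System: CHO RD-HGA16 cells carrying human TAAR1 plus Gα16; Detection: Fluo-8 fluorescence, 5 s baseline then 140 s kinetic read; Schedule: 17-24 h plating, Fluo-8 75 min 37 °C, 30 min RT; Read-out basis: % activation from peak over basal fluorescence ratio, DMSO-to-PEA scaled.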
TAAR1 ag confirm – human TAAR1 agonism, confirmed; CHO RD-HGA16 TAAR1, Fluo-8 calcium fluorescence; scaled: DMSO 0%, maximal phenethylamine 100%; activation, % at 3 µM; shares compounds with TAAR1 agonist; hit rate 82% among 2,400;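 active = activation above a cutoff set at the run's mean compound activation plus 3 SD, cut at about 39% in these data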
Ga16 ag counter – nonselective agonism, TAAR1 counter-screen. hit rate 50% among 2,400. AID 651787. shares compounds with TAAR1 agonist. CHO-Ga16 parental, Fluo-8 calcium fluorescence; normalized to maximal ATP response, DMSO zero. activation, % at 3 µM;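 active = activation above the run cutoff, the mean activation over all tested wells plus 3 SD, cut at about 12% in these data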;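 note: 0% = DMSO wells and 100% = maximal ATP response on the peak over basal ratio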
TAAR1 desens – human TAAR1 agonist that also desensitizes the receptor; CHO RD-HGA16 hTAAR1, Fluo-8 calcium, beta-PEA response inhibition; inhibition, % at 3 µM; hit rate 46% among 2,400; AID 651951; shares compounds with TAAR1 agonist;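 active = inhibition above the run cutoff, the mean inhibition of all test compounds plus 3 SD, cut at about 49% in these data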;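 note: beta-PEA stimulus applied at its EC80; loss of beta-PEA calcium signal after compound pretreatment read as receptor desensitization; 0% = DMSO with beta-PEA at EC80 and 100% = DMSO alone without agonist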
Ga16 nonsel ant – counter-screen for TAAR1 agonists: nonselective Ga16 antagonists | shares compounds with TAAR1 agonist | CHO-Ga16 ATP-induced calcium, Fluo-8 fluorescence | inhibition, % at 3 µM | hit rate 39% among 2,400 | AID 651952;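 active = inhibition above the plate's mean compound inhibition plus 3 SD, computed per plate, cut at about 22% in these data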;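 note: 0% = EC80 ATP with DMSO and 100% = DMSO wells without ATP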
Numbers without * were called inactive; · = not tested or not shown.

SMILES	TAAR1 antagonist	CHO parental Ca	OX1R antag-1	OX1R antag-2	TAAR1 agonist	TAAR1 ag confirm	Ga16 ag counter	TAAR1 desens	Ga16 nonsel ant
COc1ccc(CCN2C(=O)COc3ccccc3C2C(=O)Nc2c(C)cccc2C)cc1OC (stereo not given)	-3.6	·	·	·	4.4	·	·	·	·
O=C(NNC(=S)Nc1ccc(Br)cc1)c1ccccc1	1.5	·	·	·	5.6	·	·	·	·
O=c1c(Cl)c(Cl)cnn1Cc1nnc(-c2ccccc2Br)o1	103.5*	·	·	·	122.2*	141.3*	110.5*	106.3*	99.4*
COc1cccc(-c2nc(CS(=O)(=O)CC(=O)NCCc3ccccc3)c(C)o2)c1	29.2	-28.7	24.7	-35.1	70.8*	94.0*	20.7*	67.3*	12.2
C/C(=C\C=C(C#N)C#N)c1cc(C#N)c(N)o1	37.4	·	·	·	99.1*	29.7	33.4*	27.4	25.3*
Cc1nn(CCc2nn[nH]n2)c2nc(C(F)(F)F)cc(C(F)(F)F)c12	-3.9	-3.2	5.4	1.5	7.1	·	·	·	·
COCc1cc(N2CCN(C(=O)OC(C)(C)C)C[C@@H]2C)ccc1N1CCS(=O)(=O)CC1	9.3	·	·	·	4.5	·	·	·	·
CCOC(=O)c1nc(Nc2ccc(N3CCOCC3)cc2)c2ccccc2n1	3.1	-13.2	16.8	-22.5	4.5	·	·	·	·
CN(C)C(=O)C(=O)c1c(-c2ccccc2)cc2ccccn12	-8.2	-7.8	34.1	-10.5	3.9	·	·	·	·
COc1ccc([C@H]2C=C3CN(C(=O)OC(C)(C)C)S(=O)(=O)[C@H]3C[C@H]2OC(=O)c2cccs2)cc1	21.2	-16.7	42.4	-9.3	-0.7	·	·	·	·
COc1ccc(-n2cc([N+](=O)[O-])c(=O)c3ccc(Cl)cc32)cc1	-32.2	-4.0	9.5	-21.5	4.3	·	·	·	·
COc1cc2c(ccc3cc(OC)c(OC)c(O)c32)cc1O	-9.3	-7.0	11.8	5.6	0.8	·	·	·	·
FC(F)(F)c1cc(CCN2CCNC[C@@H]2c2ccccc2)cc(C(F)(F)F)c1	27.0	-4.0	7.6	-9.6	44.9*	34.3	7.2	4.7	13.4
Cc1cc(C)c(C(=O)Cn2cnc3cc([N+](=O)[O-])ccc3c2=O)cc1C	-11.3	-13.0	24.0	-6.0	-1.9	·	·	·	·
O=C(CN1CCc2ccccc2C1)c1cccs1	24.9	-9.9	22.4	-14.8	74.6*	86.1*	3.0	46.5	-1.3
Cc1cc(NC2CCCCC2)nc(NCc2ccccc2)n1	19.0	35.6*	19.4	-6.4	67.3*	75.5*	52.3*	59.2*	39.0*
O=c1oc(-c2ccccc2)c(-c2ccccc2)c2ccccc12	-21.6	·	·	·	-0.7	·	·	·	·
COc1ccc(NC(=O)c2cc(-c3ccc(OC)c(OC)c3)on2)cc1OC	-5.6	-11.2	13.6	-16.8	5.7	·	·	·	·
COc1ccc(NC(=O)c2ccc3ccccc3c2)cc1NS(=O)(=O)c1ccc(F)cc1	7.1	-16.7	23.3	2.6	1.4	·	·	·	·
C[C@@H]1CN([C@@H](C)CO)C(=O)CCCn2cc(nn2)CO[C@H]1CN(C)C(=O)c1ccncc1	10.9	·	·	·	2.6	·	·	·	·
Cc1nc(N)c(C#N)c(-c2ccccc2Cl)c1C	-7.8	-6.5	2.2	-39.5	73.1*	65.7*	44.2*	5.7	9.2
COc1ccc(CCn2c(C3CCCCC3)nc3c(c(=O)c4ccccc4n3C)c2=O)cc1	96.4*	-15.7	3.1	15.6	111.4*	64.9*	61.3*	78.4*	64.5*
O=C(COC(=O)c1ccc(O)cc1)Nc1ccc(OC(F)F)cc1	3.4	15.2	15.1	6.7	66.2*	49.0*	7.2	29.4	16.4
O=C(CSC1=NS(=O)(=O)c2cc(Cl)ccc2N1)NCCc1ccccc1	80.2*	1.1	25.1	-12.7	104.3*	92.6*	0.0	85.9*	7.3
